# Many of the other results were omitted from the sample, so hits are more common in it than they were.
# CHOP inhibitor – CHOP inhibition in unfolded protein response; 220,000 compounds, 3.8% hits; CHO-K1 CHOP-promoter luciferase, tunicamycin-induced, 15-18 h; inhibition, % at 10 µM;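 active = compounds that reduced the stress-induced luciferase reporter signal by more than about 70% of percent inhibition, limit read from the data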;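 note: 0% = tunicamycin plus vehicle and 100% = wells without tunicamycin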
# CHOP UPR activ – apoptotic UPR (CHOP) activation; CHO-CHOP luciferase reporter, luminescence; percent of tunicamycin response over DMSO baseline; activation, % at 10 µM; 330,000 compounds, 0.34% hits; AID 449763;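 active = at 10 µM dose, activation of 40% or more, normalized to positive control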;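 note: 100% = tunicamycin at 10 µg/mL and 0% = DMSO alone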
#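 Test system: CHO-CHOP cells, stable luciferase reporter of PERK-eIF2a-CHOP signalling | Quantity: 500 CHO-CHOP cells per well | Buffer or medium: F12 plus 10% serum | Compound dosing: 10 µM single point, 0.5% DMSO | Schedule: 6 h compound treatment, 37 °C | Signal: Luciferase luminescence | Control set: Tunicamycin high control, DMSO low control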
# T cruzi inh – blocks replication of Trypanosoma cruzi. T. cruzi beta-gal in NIH3T3, luminescence, 90 h. inhibition, % (concentration not given with the values). 300,000 compounds, 1.4% hits. AID 1885;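 active = mean inhibition across valid replicates above about 55%, limit read from the data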;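 note: signal also drops with host cell toxicity which is not excluded here; 0% = plate median of DMSO wells and 100% = zero luminescence signal; higher percent means less beta-gal luminescence so fewer parasites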
#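 Incubation – ≥90 h infection period, 3 h prior cell attachment · System – NIH/3T3 fibroblasts plus reporter T. cruzi · Doses – compound pinned at 50 nL/well, DMSO · Read-out basis – percent inhibition of parasite-derived β-gal signal · Signal – luminescent β-galactosidase signal after 60 min lysis · Also added – 5000 T. cruzi trypomastigotes/well · Medium – Low-serum DMEM with 2% FBS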
# UPR XBP1 act – activators of adaptive arm of unfolded protein response (XBP1); CHO-XBP1 luciferase reporter, IRE1-XBP1 UPR activation, luminescence; percent of tunicamycin response, DMSO as zero; activation, % at 20 µM; 330,000 compounds, 0.33% hits;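 active = versus positive control, 20 µM dose yields 30% or more activation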;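 note: 100% = tunicamycin at 10 µg/mL and 0% = DMSO only wells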
#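 Test system: CHO-XBP1 luciferase reporter cells | Buffer or medium: Serum-containing F12 medium, 10% FBS | Schedule: 6 h compound exposure at 37 °C, 5% CO2 | Detection: Steady-Glo luciferase glow luminescence, 10 min after reagent addition | Read-out basis: Activation, % of tunicamycin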
# Lmaj promast – inhibitors of Leishmania major promastigote growth; 200,000 compounds, 9% hits; inhibition, % at 10 µM; Leishmania major promastigotes, resazurin fluorescence viability; AID 1063; in the data active = inhibition above about 50%;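 note: promastigotes grown with compound for 44 hours at 28 °C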
# Dynein cargo inh – dynein cargo transport inhibition; 3617.4 mouse cells, GR-EGFP nuclear translocation imaging; test concentration mostly 20 µM; stimulated with dexamethasone, 1 µM; stronger effect = lower value; z-score, hits read low; 220,000 compounds, 0.47% hits;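 active = plate z-score of nuclear minus cytoplasmic receptor signal below a set negative limit, without overly bright fluorescence or cell loss, cut at about -3.5 in these data, passing the limit was not always enough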;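 note: z-score of nuclear minus cytoplasmic ring GR-EGFP intensity difference per well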
#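 Buffer or medium: tet-free medium with charcoal-stripped serum / Also added: dexamethasone agonist, 1.0 µM final, for 30 min / Timing: induction 48 h, compound 1 h, agonist 30 min / Measured by: high-content fluorescence imaging after fixation / Read-out: nuclear-to-cytoplasmic GR-EGFP distribution per well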
# * = called active by the depositor; x = no result shown; ! = repeats disagree.
SMILES,CHOP inhibitor,CHOP UPR activ,T cruzi inh,UPR XBP1 act,Lmaj promast,Dynein cargo inh
O=c1[nH]c(SCc2nc3c(cnn3-c3ccccc3)c(=O)[nH]2)nc2ccccc12,29.3,x,x,x,-0.3,-0.51
CCN(C(=O)COc1cc(=O)n(C)c2ccccc12)c1cccc(Cl)c1,-2.4,1.3,7.9,-0.1,62.0*,-0.271
CSc1ccc(CNc2ccc(C)cc2)cc1,42.4,2.5,20.6,1.1,99.9*,1.46
NC(N)=N/N=C/c1ccc(OS(=O)(=O)c2ccccc2)cc1,-2.8,-0.5,57.0*,-0.7,88.1*,0.258
Cc1[nH]c2ccccc2c1SCCNC(=O)c1ccc(S(=O)(=O)N2CCCC2)cc1,23.5,1.9,16.3,3.5,99.3*,-0.536
C=CCn1c(SCC(=O)NCc2ccco2)nc2ccccc2c1=O,26.1,0.7,4.3,0.3,0.7,-0.347
COc1ccc(CC(=O)N[C@@H]2c3cc(OC)c(OC)cc3C[C@H]2O)cc1,x,1.4,x,-2.4,x,x
COc1ccc(/C=C(\NC(=O)c2ccco2)C(=O)NC(Cc2ccccc2)C(=O)O)cc1 (configuration not stated),x,1.5,3.2,-3.9,x,x
CCCCSc1nc2ccc(Nc3nc(N4CCOCC4)nc(N4CCOCC4)n3)cc2s1,-21.7,1.1,57.2*,1.6,32.6,-0.719
O=C(CN1CCOCC1)Nc1c2c(nc3ccccc13)N(Cc1ccccc1)CC2,-2.9,-1.5,-11.1,0.4,-3.4,-0.988
CN(C)S(=O)(=O)Oc1ccsc1C(=O)Nc1cccc(Cl)c1Cl,54.0,0.4,61.9*,-0.5,-2.6,-0.155
CCOCc1c(C(=O)N2CCN(CC(=O)Nc3ccc(F)cc3)CC2)oc2ccccc12,x,-0.9,x,-4.2,x,x
O=C(C1CCN(c2ccc(N3CCOCC3)nn2)CC1)N1CCc2ccccc2C1,x,0.2,26.6,-2.9,95.2*,0.0375
N#Cc1ccccc1Cn1cc(/C=N/Nc2ccc([N+](=O)[O-])cn2)c2ccccc21,-0.9,-1.0,64.4*,-1.4,11.2,-3.06
Cc1ccc(Cl)cc1NC(=S)N(Cc1ccccc1)Cc1cccnc1,22.5,0.4,76.3*,-1.5,99.2*,0.532
COC(=O)[C@@]1(Cc2ccc(OC)cc2)[C@H]2c3cc(C(=O)N(C)C)n(CCSCCO)c3C[C@H]2CN1C(=O)c1ccccc1,22.0,0.1,x,0.2,64.7*,0.785
CC(C)(C)NC(=O)C(c1ccco1)N(C(=O)Cn1nnc(-c2ccc(F)cc2)n1)c1ccccc1 (configuration not stated),x,-0.4,x,3.5,27.6,-0.145
COCCCn1c(=O)c2ccccc2n(CC(=O)NC2CCCCC2)c1=O,x,2.3,6.5,-1.3,x,x
O=C(NC(Cc1cccc(F)c1)C(=O)O)C1CCCCC1 (configuration not stated),x,2.1,x,-1.6,x,x
Cc1onc(-c2c(F)cccc2Cl)c1C(=O)Nc1cccc(S(=O)(=O)N2CCOCC2)c1,x,0.1,x,-5.7,x,x
CC1CN(c2ccccc2)CCN1Cc1nc(Cc2ccccc2)no1 (configuration not stated),9.6,-1.1,15.5,1.3,1.2,0.972
COCCNCCCOc1ccc(C)cc1Br,17.7,0.5,12.0,2.2,28.4,-0.295
CC(=O)N1c2ccccc2Sc2ccccc21,x,-0.6,8.3,-0.1,x,x
CC(C)Cn1c(N2CCN(CC(=O)Nc3ccc(Cl)cc3)CC2)nc2ccccc21,65.9,-0.5,42.0,-3.4,85.8*,-0.307
Cc1ccc(NC(=O)c2cc(-c3ccccc3)nn2-c2ccccc2)c(Br)c1,11.2,1.8,17.9,-1.9,68.8*,1.48
SMILES,CHOP inhibitor,CHOP UPR activ,T cruzi inh,UPR XBP1 act,Lmaj promast,Dynein cargo inh
CCC(Sc1nc2cc(OC)c(OC)cc2c(=O)n1CCc1ccc(OC)c(OC)c1)C(=O)NCCOC (configuration not stated),2.8,1.2,4.1,-1.9,79.6*,-0.254
CCc1cccc(CC)c1-n1c(SCC(=O)N2CCc3ccccc32)nc(O)cc1=O,x,-1.3,x,-2.0,x,x
COc1cccc(-c2cc(C(F)(F)F)nc(-n3ccc([N+](=O)[O-])n3)n2)c1,1.7,1.0,49.4,0.2,21.0,-0.203
CCCN(CCC)CC(O)CN(c1cc([N+](=O)[O-])ccc1OC)S(=O)(=O)c1ccccc1 (configuration not stated),-46.0,-0.6,-19.1,0.8,63.5*,-0.53
COc1ccc(OC)c(S(=O)(=O)Nc2cc3c(cc2N2CCCC2)n(C)c(=O)c(=O)n3C)c1,x,0.1,-13.3,-4.9,x,x
Fc1cccc(F)c1/C=C/c1ccc2ccccc2n1,46.3,3.2,7.0,-5.2,7.0,0.51
Nn1cnnc1N/N=C/c1ccc(Cl)c([N+](=O)[O-])c1,6.7,-1.3,8.5,2.5,53.9*,-0.396
COC(=O)c1cnc(SCc2ccc(Cl)cc2)n1C,75.3*,2.7,-6.6,-1.6,0.8,-0.159
O=C(/C=C/c1ccc(Cl)cc1Cl)Nc1ccc(CN2CCOCC2)cc1,13.7,-0.9,16.9,1.1,70.0*,-0.553
COc1cccc2cc(S(=O)(=O)c3ccccc3)c(=Nc3ccc4c(c3)OCCO4)oc12,24.7,0.1,21.1,-1.4,91.8*,-0.35
CC(=O)Nc1ccc(S(=O)(=O)N2CCN(c3cc(C)ccc3C)CC2)cc1,75.1*,-0.5,16.7,-0.6,-4.9,0.302
O=C(NN1C(=O)c2ccccc2NC1c1ccc([N+](=O)[O-])o1)c1ccc([N+](=O)[O-])cc1 (configuration not stated),-41.5,-0.2,29.0,2.2,94.6*,-1.22
COc1cccc(NC(=O)c2ncn[nH]2)c1,11.3,0.2,9.7,-0.2,5.7,-0.271
CCN1C(=O)[C@H]2[C@@H](c3ccc(C)cc3)N3C(=O)N(c4ccccc4)C(=O)[C@@]3(C)[C@H]2C1=O,x,-2.0,-5.6,-0.8,x,x
Cc1ccccc1NC(=O)CSc1nc2cc3c(cc2cc1C)CCC3,68.3,-1.1,-30.5,-0.2,6.3,0.13
CSc1ccc(CN2CCN(Cc3ccc([N+](=O)[O-])cc3)CC2)cc1,36.3,-1.3,66.1*,-0.8,90.6*,-0.772
Cc1cccc(NS(=O)(=O)c2cn(C)c(=O)n(C)c2=O)c1C,x,1.8,-10.2,0.1,x,x

# Assay outcomes from PubChem.
